In ChEMBL document CHEMBL3352791, “Thioaryl naphthylmethanone oxime ether analogs as novel anticancer agents” (J Med Chem, 2014) one finds EC50, IC50 and selectivity ratio data, which are given here for two compounds.

Data set [1] in a line: Antiproliferative activity against human COLO205 cells after 24 hrs by MTT assay. In kind it is functional, cell-based. The settings on record: COLO 205, 24 h. In outline: (§1)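 MTT viability: cells seeded at 1×10^4 per well in DMEM with 10% FBS, left to adhere overnight, then serum-starved 4 h. Compounds were given at a range of doses, with 0.1% DMSO vehicle as control. EC50 was taken from dose-response curves spanning 100nM-50µM. Data are mean ± SEM from at least three independent experiments.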

Data set [2] deals with HEK293. The data set can be described thus: Antiproliferative activity against HEK293 cells after 24 hrs by MTT assay. In kind it is functional, cell-based. Conditions: Homo sapiens, HEK293, 24 h. In short, it runs like this:
as §1
(In general: Tetrazolium assays rely on reduction of a dye to a coloured formazan, in cell work by metabolically active cells.)

Data set [3] can be described thus: Antiproliferative activity against human HCT116 cells after 24 hrs by MTT assay. Type of data set: functional, cell-based. Conditions: HCT-116, 24 h. In short, it runs like this:
as §1

A short description of data set [4]: Safety index, ratio of IC50 for human MCF10A cells to EC50 for human SW620 cells. Conditions: MCF10A cells versus SW620 cells, read-out: Ratio IC50/EC50. Type of data set: toxicity, cell-based, SW-620. In outline:
(§2)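 Safety index is the IC50 in the normal cells divided by the EC50 in the cancer cells. Both values come from MTT assays: cells in DMEM with 10% FBS, serum-starved 4 h, then exposed to compound across a 100nM-50µM dose range with 0.1% DMSO as vehicle control.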

Data set [5] relates to SW-620. The data set can be described thus: Antiproliferative activity against human SW620 cells after 24 hrs by MTT assay. In kind it is functional, cell-based. Conditions: SW-620, 24 h. In short, it runs like this: as §1
Data set [6] is described as follows: Safety index, ratio of IC50 for human MCF10A cells to EC50 for human HCT116 cells. Conditions: MCF10A cells versus HCT116 cells, read-out: Ratio IC50/EC50. In kind it is toxicity, cell-based, MCF-10A. In short, it runs like this:
as §2

Data set [7] can be described thus: Safety index, ratio of IC50 for human MCF10A cells to EC50 for human COLO205 cells. Type of data set: toxicity, cell-based, COLO 205. Conditions: MCF10A cells versus COLO205 cells, read-out: Ratio IC50/EC50. In short, it runs like this: as §2
Data set [8] is described as follows: Safety index, ratio of IC50 for human MCF10A cells to EC50 for human DLD1 cells. In kind it is toxicity, cell-based, MCF-10A. The settings on record: MCF10A cells versus DLD1 cells, read-out: Ratio IC50/EC50. In outline:
as §2

Data set [9] is described as follows: Antiproliferative activity against human DLD1 cells after 24 hrs by MTT assay. Type of data set: functional, cell-based. Conditions: DLD-1, 24 h. In short, it runs like this:
as §1

Data set [10] relates to MDA-MB-231. The data set can be described thus: Antiproliferative activity against human ER-positive MDA-MB-231 cells after 24 hrs by MTT assay. The settings on record: Homo sapiens, MDA-MB-231, 24 h. Type of data set: functional, cell-based.
Data set [11] relates to Ishikawa. The data set can be described thus: Antiproliferative activity against human ER-positive Ishikawa cells after 24 hrs by MTT assay. Type of data set: functional, cell-based. The settings on record: Homo sapiens, Ishikawa, 24 h.
The subject of data set [12] is MDA-MB-231. Briefly: Antiproliferative activity against human ER-positive MDA-MB-231 cells after 72 hrs by MTT assay. Type of data set: functional, cell-based. Conditions: MDA-MB-231, 72 h.
In data set [13] the test system is MCF7. The data set can be described thus: Antiproliferative activity against human ER-negative MCF7 cells after 24 hrs by MTT assay. Type of data set: functional, cell-based. Conditions: Homo sapiens, MCF7, 24 h.
For data set [14], the system named is MCF7. The data set can be described thus: Antiproliferative activity against human ER-negative MCF7 cells after 72 hrs by MTT assay. Conditions: MCF7, 72 h. In kind it is functional, cell-based.
Data set [15] is described as follows: Antiproliferative activity against human prostate, androgen receptor positive DU145 cells after 24 hrs by MTT assay. In kind it is functional, cell-based, DU-145. Conditions: Homo sapiens, DU-145, 24 h.
The nature of data set [16]: in vitro. Conditions: human, MCF10A cells versus.
Data set [17] concerns HeLa. The data set can be described thus: Antiproliferative activity against human HeLa cells after 24 hrs by MTT assay. In kind it is functional, cell-based. The settings on record: Homo sapiens, HeLa, 24 h.
Data set [18] can be described thus: Cytotoxicity against human MCF10A cells after 72 hrs by MTT assay. Type of data set: ADME, cell-based. The settings on record: MCF-10A.
Data set [19] is described as follows: Safety index, ratio of IC50 for human MCF10A cells to EC50 for human ER-positive MDA-MB-231 cells. The settings on record: MCF10A cells versus.

Some results are limits rather than exact numbers.

As to `O=c1[nH]cc(F)c(=O)[nH]1` [FLUOROURACIL], the EC50 in data set [1] is 38.1 µM; in [3], more than 50 µM; in data set [5] it was more than 50 µM; in data set [9] it was 16.3 µM. Moreover, the IC50 in data set [2] is 48.7 µM. Besides, the selectivity ratio was 0.97 in data set [4], 0.97 in data set [6], 1.2 in [7] and 2.98 in data set [8].
As for `CSc1ccc(/C(=N\OCCCN2CCCCC2)c2cccc3ccccc23)cc1`, the EC50 in data set [10] came out at 20 µM; in data set [11] it was 12 µM; in data set [12], 20 µM; in data set [13], 5 µM; in data set [14] it was 5 µM; in [15], 15 µM. Further, a half-maximal response in data set [17] (EC50) required 6.5 µM. In addition, the selectivity ratio in data set [16] is 2; in [19], 0.5. The compound further showed an IC50 in [18] of 10 µM.

Usually EC50 stands for the concentration that produces a half-maximal response. Low values mean a more potent agent, high ones a less potent agent. Broadly, the IC50 is the concentration that gives 50% inhibition. High values mean weaker potency in that assay, low ones greater potency in that assay.
